Source: ChEMBL document CHEMBL1157208, “Synthesis and CNS depressant activity of some novel 3-[5-substituted 1,3,4-thiadiazole-2-yl]-2-styryl quinazoline-4(3H)-ones” (Eur J Med Chem, 2008)
Activity calls are given as the source filed them. No cut-off for these calls is given here.

What was measured:
Mus musculus [1] = assay: Neurotoxicity in mouse at 300 mg/kg, ip after 4 hrs by rotarod test; assay type: toxicity, organism-based; design: dose 300 mg/kg, route intraperitoneal; details: in vivo
Procedure, shortened: (§1)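 Mice dosed i.p. at 30, 100 and 300 mg/kg in PEG 400 were examined 0.5 and 4 h later on a rotorod. Animals were pre-trained on a 3.2 cm rod turning at 6 rpm. Neurotoxicity meant failing to keep equilibrium for at least 1 min in each of three trials. The value is the minimum dose affecting half or more of the animals.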

Mus musculus [2] = assay: Anticonvulsant activity in ip dosed mouse assessed as inhibition of maximal electroshock-induced seizures after 4 hrs; assay type: functional
Procedure, shortened: (§2)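 Male albino mice (CF-1 or Swiss, 18–25 g) received compound suspended in polyethylene glycol 400, i.p., 0.01 ml/g, at 30, 100 and 300 mg/kg. Maximal electroshock and subcutaneous pentylenetetrazole seizure tests were run at 0.5 and 4 h by a previously reported procedure.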

Mus musculus [3] = assay: Anticonvulsant activity in mouse assessed as inhibition of maximal electroshock-induced seizures at 300 mg/kg, ip after 0.5 hrs; assay type: functional, organism-based; design: dose 300 mg/kg; procedure, shortened: as §2
Mus musculus [4] = assay: Neurotoxicity in mouse at 300 mg/kg, ip after 0.5 hrs by rotarod test; assay type: toxicity, organism-based; design: dose 300 mg/kg, route intraperitoneal; details: in vivo; procedure, shortened: as §1
Mus musculus [5] = assay: Anticonvulsant activity in mouse assessed as inhibition of pentylenetetrazole-induced seizure at 300 mg/kg, ip after 0.5 hrs; assay type: functional, organism-based; design: dose 300 mg/kg; procedure, shortened: as §2
Mus musculus [6] = assay: Anticonvulsant activity in mouse assessed as inhibition of pentylenetetrazole-induced seizure at 300 mg/kg, ip after 4 hrs; assay type: functional, organism-based; design: dose 300 mg/kg; procedure, shortened: as §2
Mus musculus [7] = assay: Sedative-hypnotic effect in mouse assessed as inhibition of locomotor activity at 100 mg/kg, ip by actophotometer; assay type: functional; details: route intraperitoneal
Procedure, shortened: (§3)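 Locomotor activity in mice was read as a digital photocell score on an actophotometer. Baseline was taken 24 h before treatment, then at 30 min and 1 h after 100 mg/kg i.p. Controls received PEG 400. Percent decrease was calculated from the 1 h values. Results are mean ± SEM of six mice, compared with Student's t test.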

Mus musculus [8] = assay: Sedative-hypnotic effect in mouse assessed as decrease locomotor activity score at 100 mg/kg, ip after 0.5 hrs by actophotometer; assay type: functional; details: route intraperitoneal; procedure, shortened: as §3
Mus musculus [9] = assay: Sedative-hypnotic effect in mouse assessed as decrease locomotor activity score at 100 mg/kg, ip after 1 hr by actophotometer; assay type: functional; details: route intraperitoneal; procedure, shortened: as §3
Mus musculus [10] = assay: Anticonvulsant activity in ip dosed mouse assessed as inhibition of pentylenetetrazole-induced seizure after 4 hrs; assay type: functional; procedure, shortened: as §2
Rattus norvegicus = assay: Antidepressant activity in Wistar rat assessed as increase in immobility time at 30 mg/kg, ip after 30 mins by forced-swimming test; assay type: functional; details: route intraperitoneal
Mus musculus [11] = assay: Neurotoxicity in ip dosed mouse after 0.5 hrs by rotarod test; assay type: toxicity, organism-based; details: in vivo; procedure, shortened: as §1
Mus musculus [12] = assay: Neurotoxicity in ip dosed mouse after 4 hrs by rotarod test; assay type: toxicity, organism-based; details: in vivo; procedure, shortened: as §1
Mus musculus [13] = assay: Anticonvulsant activity in ip dosed mouse assessed as inhibition of pentylenetetrazole-induced seizure after 0.5 hrs; assay type: functional; procedure, shortened: as §2
Mus musculus [14] = assay: Anticonvulsant activity in ip dosed mouse assessed as inhibition of maximal electroshock-induced seizures after 0.5 hrs; assay type: functional; procedure, shortened: as §2
Mus musculus [15] = assay: Neurotoxicity in mouse assessed as loss of righting reflux at 100 mg/kg, ip after 0.5 hrs; assay type: toxicity, organism-based; design: dose 100 mg/kg, route intraperitoneal; details: in vivo
Mus musculus [16] = assay: Anticonvulsant activity in mouse assessed as inhibition of maximal electroshock-induced seizures at 300 mg/kg, ip after 4 hrs; assay type: functional, organism-based; design: dose 300 mg/kg; procedure, shortened: as §2
Mus musculus [17] = assay: Neurotoxicity in mouse at 100 mg/kg, ip after 1 hr by rotarod test; assay type: toxicity, organism-based; design: dose 100 mg/kg, route intraperitoneal; details: in vivo
Mus musculus [18] = assay: Neurotoxicity in mouse at 100 mg/kg, ip after 0.25 hrs by rotarod test; assay type: toxicity, organism-based; design: dose 100 mg/kg, route intraperitoneal; details: in vivo
Mus musculus [19] = assay: Toxicity in mouse at 300 mg/kg, ip; assay type: organism-based; design: dose 300 mg/kg, route intraperitoneal; details: in vivo
Mus musculus [20] = assay: Sedative-hypnotic effect in mouse assessed as inhibition of locomotor activity at 25 mg/kg, po by actophotometer; assay type: functional
Mus musculus [21] = assay: Sedative-hypnotic effect in mouse assessed as decrease locomotor activity score at 25 mg/kg, po after 0.5 hrs by actophotometer; assay type: functional
Mus musculus [22] = assay: Sedative-hypnotic effect in mouse assessed as decrease locomotor activity score at 25 mg/kg, po after 1 hr by actophotometer; assay type: functional

| SMILES | Activity (Mus musculus [1]) | Activity (Mus musculus [2]) [mg/kg] | Activity (Mus musculus [3]) | Activity (Mus musculus [4]) | Activity (Mus musculus [5]) | Activity (Mus musculus [6]) | inhibition in vivo at 100 mg/kg (Mus musculus [7]) [%] | Activity (Mus musculus [8]) | Activity (Mus musculus [9]) | Activity (Mus musculus [16]) | also measured |
| --- | --- | --- | --- | --- | --- | --- | --- | --- | --- | --- | --- |
| Cc1ccc(/C=C/c2nc3ccccc3c(=O)n2-c2nnc(-c3ccc(Cl)cc3)s2)cc1 | Not Active | 300 | inactive | Not Active | inactive | inactive | 64 | 373.56 | 153.08 | – | – |
| NC(=O)N1c2ccccc2C=Cc2ccccc21 [CARBAMAZEPINE] | – | 100 | – | – | – | – | – | – | – | – | Activity (Mus musculus [10]): 300 mg/kg; Activity (Rattus norvegicus): 240.3 s; Activity (Mus musculus [11]): 100 mg/kg; Activity (Mus musculus [12]): 300 mg/kg; Activity (Mus musculus [13]): 100 mg/kg; Activity (Mus musculus [14]): 30 mg/kg |
| COc1ccc(/C=C/c2nc3ccccc3c(=O)n2-c2nnc(-c3ccccc3)s2)cc1 | Not Active | – | inactive | – | inactive | inactive | 55 | 419.24 | 210.24 | inactive | Activity (Mus musculus [15]): Toxic |
| COc1ccc(/C=C/c2nc3ccccc3c(=O)n2-c2nnc(/C=C/c3ccccc3)s2)cc1 | Not Active | – | inactive | Not Active | inactive | inactive | 51 | 362.37 | 228.32 | inactive | – |
| CCC1(C)CC(=O)NC1=O (centres undefined) [ETHOSUXIMIDE] | Not Active | – | inactive | Not Active | – | inactive | – | – | – | inactive | Activity (Mus musculus [13]): 300 mg/kg |
| COc1ccc(-c2nnc(-n3c(/C=C/c4ccccc4)nc4ccccc4c3=O)s2)cc1 | Not Active | – | inactive | Not Active | inactive | inactive | 36 | 381.82 | 266.36 | inactive | – |
| COc1ccc(/C=C/c2nc3ccccc3c(=O)n2-c2nnc(-c3ccc(OC)cc3)s2)cc1 | Not Active | – | inactive | – | inactive | inactive | 59 | 308.13 | 180.3 | inactive | Activity (Mus musculus [11]): 300 mg/kg |
| COc1ccc(-c2nnc(-n3c(/C=C/c4ccc(C)cc4)nc4ccccc4c3=O)s2)cc1 | Not Active | – | inactive | Not Active | inactive | inactive | 65 | 272.19 | 137.19 | inactive | – |
| COc1ccc(/C=C/c2nc3ccccc3c(=O)n2-c2nnc(-c3ccc(Cl)cc3)s2)cc1 | Not Active | 300 | inactive | Not Active | – | – | 62 | 306.98 | 155.31 | – | Activity (Mus musculus [10]): 300 mg/kg |
| Cc1ccc(/C=C/c2nc3ccccc3c(=O)n2-c2nnc(/C=C/c3ccccc3)s2)cc1 | Not Active | – | inactive | Not Active | inactive | inactive | 67 | 310.32 | 123.32 | inactive | – |
| COc1ccc(/C=C/c2nc3ccccc3c(=O)n2-c2nnc(-c3ccc(C)cc3)s2)cc1 | Not Active | – | inactive | Not Active | – | inactive | 64 | 315.46 | 142.19 | inactive | Activity (Mus musculus [13]): 300 mg/kg |
| O=c1c2ccccc2nc(/C=C/c2ccccc2)n1-c1nnc(/C=C/c2ccccc2)s1 | Not Active | – | inactive | – | inactive | inactive | – | 372.87 | 489.92 | inactive | Activity (Mus musculus [11]): 300 mg/kg |
| COc1ccc(/C=C/c2nc3ccccc3c(=O)n2-c2nnc(-c3cccc(Cl)c3)s2)cc1 | Not Active | 300 | inactive | Not Active | inactive | inactive | 66 | 292.39 | 110.45 | – | – |
| Cc1ccc(/C=C/c2nc3ccccc3c(=O)n2-c2nnc(-c3ccccc3)s2)cc1 | Not Active | – | inactive | Not Active | inactive | inactive | 55 | 353.52 | 185.15 | inactive | – |
| O=c1c2ccccc2nc(/C=C/c2ccccc2)n1-c1nnc(-c2cccc(Cl)c2)s1 | Not Active | 100 | inactive | – | inactive | inactive | 63 | 319.57 | 165.52 | – | Activity (Mus musculus [17]): Toxic; Activity (Mus musculus [11]): 300 mg/kg; Activity (Mus musculus [18]): Toxic |
| O=c1c2ccccc2nc(/C=C/c2ccccc2)n1-c1nnc(-c2ccc(Cl)cc2)s1 | Not Active | 100 | – | Not Active | – | – | 68 | 250.62 | 132.04 | – | Activity (Mus musculus [10]): 300 mg/kg; Activity (Mus musculus [13]): 300 mg/kg; Activity (Mus musculus [14]): 100 mg/kg |
| O=c1c2ccccc2nc(/C=C/c2ccccc2)n1-c1nnc(-c2ccccc2)s1 | Not Active | – | – | Not Active | inactive | – | 55 | 472.31 | 249.45 | inactive | Activity (Mus musculus [14]): 30 mg/kg; Activity (Mus musculus [19]): Toxic |
| Cc1ccc(/C=C/c2nc3ccccc3c(=O)n2-c2nnc(-c3ccc(C)cc3)s2)cc1 | Not Active | – | inactive | Not Active | inactive | inactive | 71 | 291.39 | 92.2 | inactive | – |
| Cc1ccc(/C=C/c2nc3ccccc3c(=O)n2-c2nnc(-c3cccc(Cl)c3)s2)cc1 | Not Active | – | inactive | Not Active | – | – | 65 | 298.67 | 128.94 | inactive | Activity (Mus musculus [10]): 300 mg/kg; Activity (Mus musculus [13]): 300 mg/kg |
| Cc1ccc(-c2nnc(-n3c(/C=C/c4ccccc4)nc4ccccc4c3=O)s2)cc1 | Not Active | – | inactive | Not Active | inactive | inactive | – | 531 | 467 | inactive | – |
| O=C1NC(=O)C(c2ccccc2)(c2ccccc2)N1 [PHENYTOIN] | – | 30 | – | – | inactive | inactive | – | – | – | – | Activity (Mus musculus [11]): 100 mg/kg; Activity (Mus musculus [12]): 100 mg/kg; inhibition in vivo at 25 mg/kg (Mus musculus [20]): 70%; Activity (Mus musculus [21]): 251.02; Activity (Mus musculus [22]): 164.1; Activity (Mus musculus [14]): 30 mg/kg |
| CCCC(CCC)C(=O)[O-].[Na+] [VALPROATE SODIUM] | Not Active | – | inactive | Not Active | – | inactive | – | – | – | inactive | Activity (Mus musculus [13]): 300 mg/kg |
